Measured values as given in ChEMBL document CHEMBL1139376, “Synthesis and biological activity of human neuropeptide S analogues modified in position 5: identification of potent and pure neuropeptide S receptor antagonists” (J Med Chem, 2009).
Each block holds one compound with its values, some of them ahead of it. The source made the active and inactive calls. The rule behind the calls is not given here. Where a SMILES comes first, the peptide text is derived from it. [ ]: non-standard residue; d: D form. The star is where a group is joined. Bn = c1ccc(C*)cc1; Acm = CC(=O)NC*; tBu = CC(C)(C)*

What was measured:
[1] = target: T1, Neuropeptide S receptor (Mus musculus) (UniProt Q8BZP8); assay: Agonist activity at mouse NPSR expressed in HEK293 cells upto 10 uM by calcium mobilization assay; type: functional, cell-based
T1 sequence (whole entry): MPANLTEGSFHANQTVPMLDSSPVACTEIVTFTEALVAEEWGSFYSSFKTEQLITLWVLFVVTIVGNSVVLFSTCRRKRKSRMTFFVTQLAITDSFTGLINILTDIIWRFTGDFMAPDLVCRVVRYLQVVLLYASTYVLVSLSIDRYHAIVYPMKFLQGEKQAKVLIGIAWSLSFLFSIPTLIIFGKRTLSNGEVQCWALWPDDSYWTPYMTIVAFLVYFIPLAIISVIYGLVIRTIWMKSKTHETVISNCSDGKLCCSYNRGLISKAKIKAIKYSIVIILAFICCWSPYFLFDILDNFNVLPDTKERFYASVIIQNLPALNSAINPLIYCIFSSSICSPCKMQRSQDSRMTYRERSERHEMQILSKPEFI
Method in brief: (§1)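 HEK293 cells stably expressing mouse NPSR were grown in DMEM with 10% FBS, 2 mM glutamine and hygromycin. They were plated on poly-D-lysine wells and, the next day, loaded for 30 min at 37 °C with 3 μM Fluo-4 AM, 2.5 mM probenecid and 0.01% pluronic acid. Fluorescence was read at about 22 °C in HBSS with 20 mM HEPES, probenecid and 500 μM Brilliant Black. The response was the peak fluorescence change as % of baseline, from at least 4 experiments run in duplicate.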

Neuropeptide S receptor = target: T2, Neuropeptide S receptor (Mus musculus, UniProt Q8BZP8); assay: Agonist activity at mouse NPSR expressed in HEK293 cells by calcium mobilization assay; type: functional, cell-based; method in brief: as §1
T2 sequence (Q8BZP8 whole entry): T1 sequence (whole entry)

Mus musculus [2] = assay: Effect on locomotor activity in […] Swiss mouse assessed as increase in cumulative distance traveled dosed at 1 nmol, icv before 5 mins observed for 60 mins; type: functional, organism-based
Method in brief: (§2)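 Male Swiss mice (2 months, 25–30 g) received peptide i.c.v. at 0.01–1 nmole in 2 μl into the left ventricle under light ether anaesthesia, 5 min before testing. Each mouse was used once, in the light phase, with no food during testing. Activity was tracked for 60 min in 40 × 40 cm cages. Video recorded distance and immobility time, and an infrared beam array counted rearings. There were 4 experiments with 4 mice/group.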

Mus musculus [3] = assay: Effect on locomotor activity in […] Swiss mouse assessed as immobility time at 1 nmol, icv befor 5 mins observed for 60 mins; type: functional, organism-based; method in brief: as §2
Mus musculus [4] = assay: Effect on locomotor activity in […] Swiss mouse assessed as number of rearings dosed at 1 nmol, icv befor 5 mins observed for 60 mins; type: functional, organism-based; method in brief: as §2
Mus musculus [5] = assay: Effect on locomotor activity in […] Swiss mouse assessed as increase in cumulative distance traveled dosed at 0.1 nmol, icv before 5 mins observed for 60 mins; type: functional, organism-based; method in brief: as §2
Mus musculus [6] = assay: Effect on locomotor activity in […] Swiss mouse assessed as decrease in immobility time at 0.1 nmol, icv before 5 mins observed for 60 mins
Mus musculus [7] = assay: Effect on locomotor activity in […] Swiss mouse assessed as increase in number of rearings dosed at 0.1 nmol, icv before 5 mins observed for 60 mins; type: functional, organism-based; method in brief: as §2
[8] = target: T1, Neuropeptide S receptor (Mus musculus); assay: Agonist activity at mouse NPSR expressed in HEK293 cells by calcium mobilization assay relative to basal level; type: functional, cell-based; method in brief: as §1

Compound: CSCC[C@H](NC(=O)CNC(=O)[C@@H](NC(=O)CNC(=O)[C@@H](NC(=O)[C@@H](CSCc1ccccc1)NC(=O)[C@H](CC(N)=O)NC(=O)[C@H](CCCNC(=N)N)NC(=O)[C@H](Cc1ccccc1)NC(=O)[C@@H](N)CO)C(C)C)[C@@H](C)O)C(=O)N[C@@H](CCCCN)C(=O)N[C@@H](CCCCN)C(=O)N[C@H](C(=O)N[C@@H](CO)C(=O)N[C@@H](Cc1ccccc1)C(=O)N[C@@H](CCC(N)=O)C(=O)N[C@@H](CCCNC(=N)N)C(=O)N[C@@H](C)C(=O)N[C@@H](CCCCN)C(=O)N[C@@H](CO)C(=O)O)[C@@H](C)O (H-SFRN[dC](Bn)VGTGMKKTSFQRAKS-OH)
- Activity [1]: inactive

Compound: CSCC[C@H](NC(=O)CNC(=O)[C@@H](NC(=O)CNC(=O)[C@@H](NC(=O)[C@@H](Cc1ccccc1)NC(=O)[C@H](CC(N)=O)NC(=O)[C@H](CCCNC(=N)N)NC(=O)[C@H](Cc1ccccc1)NC(=O)[C@@H](N)CO)C(C)C)[C@@H](C)O)C(=O)N[C@@H](CCCCN)C(=O)N[C@@H](CCCCN)C(=O)N[C@H](C(=O)N[C@@H](CO)C(=O)N[C@@H](Cc1ccccc1)C(=O)N[C@@H](CCC(N)=O)C(=O)N[C@@H](CCCNC(=N)N)C(=O)N[C@@H](C)C(=O)N[C@@H](CCCCN)C(=O)N[C@@H](CO)C(=O)O)[C@@H](C)O (H-SFRN[dF]VGTGMKKTSFQRAKS-OH)
- Activity [1]: inactive

Compound: CSCC[C@H](NC(=O)CNC(=O)[C@@H](NC(=O)CNC(=O)[C@@H](NC(=O)[C@@H](CC(C)C)NC(=O)[C@H](CC(N)=O)NC(=O)[C@H](CCCNC(=N)N)NC(=O)[C@H](Cc1ccccc1)NC(=O)[C@@H](N)CO)C(C)C)[C@@H](C)O)C(=O)N[C@@H](CCCCN)C(=O)N[C@@H](CCCCN)C(=O)N[C@H](C(=O)N[C@@H](CO)C(=O)N[C@@H](Cc1ccccc1)C(=O)N[C@@H](CCC(N)=O)C(=O)N[C@@H](CCCNC(=N)N)C(=O)N[C@@H](C)C(=O)N[C@@H](CCCCN)C(=O)N[C@@H](CO)C(=O)O)[C@@H](C)O (H-SFRN[dL]VGTGMKKTSFQRAKS-OH)
- EC50 (Neuropeptide S receptor): 89.1 nM

Compound: H-SFRNWVGTGMKKTSFQRAKS-OH
- Emax [8]: 30%

The next lines start with results.

- Activity [1]: inactive
Compound: CSCC[C@H](NC(=O)CNC(=O)[C@@H](NC(=O)CNC(=O)[C@@H](NC(=O)[C@@H](CSCNC(C)=O)NC(=O)[C@H](CC(N)=O)NC(=O)[C@H](CCCNC(=N)N)NC(=O)[C@H](Cc1ccccc1)NC(=O)[C@@H](N)CO)C(C)C)[C@@H](C)O)C(=O)N[C@@H](CCCCN)C(=O)N[C@@H](CCCCN)C(=O)N[C@H](C(=O)N[C@@H](CO)C(=O)N[C@@H](Cc1ccccc1)C(=O)N[C@@H](CCC(N)=O)C(=O)N[C@@H](CCCNC(=N)N)C(=O)N[C@@H](C)C(=O)N[C@@H](CCCCN)C(=O)N[C@@H](CO)C(=O)O)[C@@H](C)O (H-SFRN[dC](Acm)VGTGMKKTSFQRAKS-OH)

- Activity [1]: inactive
Compound: CSCC[C@H](NC(=O)CNC(=O)[C@@H](NC(=O)CNC(=O)[C@@H](NC(=O)[C@@H](CSC(C)(C)C)NC(=O)[C@H](CC(N)=O)NC(=O)[C@H](CCCNC(=N)N)NC(=O)[C@H](Cc1ccccc1)NC(=O)[C@@H](N)CO)C(C)C)[C@@H](C)O)C(=O)N[C@@H](CCCCN)C(=O)N[C@@H](CCCCN)C(=O)N[C@H](C(=O)N[C@@H](CO)C(=O)N[C@@H](Cc1ccccc1)C(=O)N[C@@H](CCC(N)=O)C(=O)N[C@@H](CCCNC(=N)N)C(=O)N[C@@H](C)C(=O)N[C@@H](CCCCN)C(=O)N[C@@H](CO)C(=O)O)[C@@H](C)O (H-SFRN[dC](tBu)VGTGMKKTSFQRAKS-OH)

- Activity [1]: inactive
Compound: CSCC[C@H](NC(=O)CNC(=O)[C@@H](NC(=O)CNC(=O)[C@@H](NC(=O)[C@@H](CCSC)NC(=O)[C@H](CC(N)=O)NC(=O)[C@H](CCCNC(=N)N)NC(=O)[C@H](Cc1ccccc1)NC(=O)[C@@H](N)CO)C(C)C)[C@@H](C)O)C(=O)N[C@@H](CCCCN)C(=O)N[C@@H](CCCCN)C(=O)N[C@H](C(=O)N[C@@H](CO)C(=O)N[C@@H](Cc1ccccc1)C(=O)N[C@@H](CCC(N)=O)C(=O)N[C@@H](CCCNC(=N)N)C(=O)N[C@@H](C)C(=O)N[C@@H](CCCCN)C(=O)N[C@@H](CO)C(=O)O)[C@@H](C)O (H-SFRN[dM]VGTGMKKTSFQRAKS-OH)

- Activity [1]: inactive
Compound: CSCC[C@H](NC(=O)CNC(=O)[C@@H](NC(=O)CNC(=O)[C@@H](NC(=O)[C@H](NC(=O)[C@H](CC(N)=O)NC(=O)[C@H](CCCNC(=N)N)NC(=O)[C@H](Cc1ccccc1)NC(=O)[C@@H](N)CO)C(C)C)C(C)C)[C@@H](C)O)C(=O)N[C@@H](CCCCN)C(=O)N[C@@H](CCCCN)C(=O)N[C@H](C(=O)N[C@@H](CO)C(=O)N[C@@H](Cc1ccccc1)C(=O)N[C@@H](CCC(N)=O)C(=O)N[C@@H](CCCNC(=N)N)C(=O)N[C@@H](C)C(=O)N[C@@H](CCCCN)C(=O)N[C@@H](CO)C(=O)O)[C@@H](C)O (H-SFRN[dV]VGTGMKKTSFQRAKS-OH)
- Activity (Mus musculus [2]): Active
- Activity (Mus musculus [3]): Active
- Activity (Mus musculus [4]): Active

- Activity [1]: inactive
Compound: CSCC[C@H](NC(=O)CNC(=O)[C@@H](NC(=O)CNC(=O)[C@@H](NC(=O)[C@@H](Cc1c[nH]c2ccccc12)NC(=O)[C@H](CC(N)=O)NC(=O)[C@H](CCCNC(=N)N)NC(=O)[C@H](Cc1ccccc1)NC(=O)[C@@H](N)CO)C(C)C)[C@@H](C)O)C(=O)N[C@@H](CCCCN)C(=O)N[C@@H](CCCCN)C(=O)N[C@H](C(=O)N[C@@H](CO)C(=O)N[C@@H](Cc1ccccc1)C(=O)N[C@@H](CCC(N)=O)C(=O)N[C@@H](CCCNC(=N)N)C(=O)N[C@@H](C)C(=O)N[C@@H](CCCCN)C(=O)N[C@@H](CO)C(=O)O)[C@@H](C)O (H-SFRN[dW]VGTGMKKTSFQRAKS-OH)

- EC50 (Neuropeptide S receptor): 2.24 nM
Compound: H-SFRNGVGTGMKKTSFQRAKS-OH [NEUROPEPTIDE S]
- Activity (Mus musculus [5]): Active
- Activity (Mus musculus [6]): Active
- Activity (Mus musculus [7]): Active
